From ChEMBL document CHEMBL1152469, “Telithromycin resistance in Streptococcus pneumoniae is conferred by a deletion in the leader sequence of erm(B) that increases rRNA methylation” (2008)
In brackets after ≈: the same amount, converted by molar mass.

Tests used:
Format in all cases: functional
[1] = tested on: Streptococcus pneumoniae; assay: Antimicrobial activity against wild-type Streptococcus pneumoniae PC13 by agar dilution method
Procedure, shortened: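 Agar dilution MICs on plates prepared per CLSI guidance and containing 5% horse blood. Plates incubated in ambient air for 20-24 h. Interpretation used CLSI broth microdilution breakpoints, with S. pneumoniae ATCC49619 as reference strain.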

[2] = tested on: Streptococcus pneumoniae; assay: Antimicrobial activity against telithromycin-resistant Streptococcus pneumoniae isolate P1501016 by agar dilution method
Procedure, shortened: (§1)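 Agar dilution MICs per CLSI agar plate preparation, plates containing 5% horse blood, incubated in ambient air 20-24 h; MICs interpreted with CLSI broth microdilution breakpoints (telithromycin ≤1 µg/ml S, 2 I, ≥4 R). Reference strain S. pneumoniae ATCC49619. Induction testing run without and with erythromycin (0.25 µg/ml).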

[3] = tested on: Streptococcus pneumoniae; assay: Increase in lag phase of growth for wild type Streptococcus pneumoniae PC13 assessed as doubling time at 1 ug/ml
Procedure, shortened: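 Glycerol stocks diluted 1:100 into Tryptone Soya Broth with or without erythromycin 1 µg/ml and incubated at 37°C, 5% CO2. OD600 read every 30 min, and doubling time calculated over exponential growth.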

[4] = tested on: Streptococcus pneumoniae; assay: Increase in dimethylation at position A2058 of 23S rRNA of Streptococcus pneumoniae isolate P1501016 at 0.25 ug/ml by phosphorimager scanning relative to baseline
Procedure, shortened: (§2)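 Cells grown in Tryptone Soya Broth at 37°C, 5% CO2 to OD600 0.2, either untreated, with telithromycin 0.008 µg/ml, or with erythromycin 0.25 µg/ml. Total RNA extracted. A primer complementary to 23S rRNA G2061-U2079 was extended by reverse transcriptase on 1.5 pmol rRNA with dTTP, dCTP and ddGTP. Triplicate reactions run on denaturing gels beside a sequencing ladder and quantified by phosphorimager.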

[5] = tested on: Streptococcus pneumoniae; assay: Increase in erm(B) mRNA expression in wild type Streptococcus pneumoniae PC13 at 0.25 ug/ml by qRT-PCR relative to baseline
Procedure, shortened: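 Cultures grown in triplicate in Tryptone Soya Broth at 37°C, 5% CO2 to OD600 0.2, without antibiotic or with erythromycin 0.25 µg/ml. Cells stabilised in RNAProtect, then RNA extracted for relative quantification of erm(B) mRNA against untreated cells.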

[6] = tested on: Streptococcus pneumoniae; assay: Increase in erm(B) mRNA expression in Streptococcus pneumoniae […] transformant harboring 136-bp deletion in erm(B) gene at 0.25 ug/ml by qRT-PCR relative to baseline
Procedure, shortened: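 Strains grown in TSB at 37°C, 5% CO2 to OD600 0.2, untreated or with erythromycin (0.25 µg/ml), three cultures per condition. Cells stabilised in RNAProtect before RNA extraction. erm(B) mRNA quantified relative to the untreated culture. Means compared by paired t test at the 95% level.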

[7] = tested on: Streptococcus pneumoniae; assay: Increase in dimethylation at position A2058 of 23S rRNA of Streptococcus pneumoniae PC13 transformant harboring 136-bp deletion in erm(B) gene at 0.25 ug/ml by phosphorimager scanning relative to baseline
Procedure, shortened: (§3)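 Cells grown in TSB at 37°C, 5% CO2 to OD600 0.2, untreated or with telithromycin (0.008 µg/ml) or erythromycin (0.25 µg/ml), three cultures per condition. Total RNA extracted. Primer extension across G2061-U2079 of 23S rRNA on 1.5 pmol rRNA with reverse transcriptase, ddGTP mix in test samples, done in triplicate. Products run on denaturing polyacrylamide gels, quantified by phosphorimager as % A2058 dimethylation.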

[8] = tested on: Streptococcus pneumoniae; assay: Increase in lag phase of growth for telithromycin-resistant Streptococcus pneumoniae isolate P1501016 assessed as doubling time at 1 ug/ml
Procedure, shortened: (§4)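 Inoculated from glycerol stocks 1:100 into TSB with or without erythromycin (1 µg/ml), 37°C in 5% CO2. OD600 read every 30 min; doubling time calculated over exponential growth.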

[9] = tested on: Streptococcus pneumoniae; assay: Increase in lag phase of growth for Streptococcus pneumoniae PC13 transformant harboring 136-bp deletion in erm(B) gene assessed as doubling time at 1 ug/ml; procedure, shortened: as §4
[10] = tested on: Streptococcus pneumoniae; assay: Increase in erm(B) mRNA expression in Streptococcus pneumoniae PC13 transformant harboring 136-bp deletion in erm(B) gene at 0.008 ug/ml by qRT-PCR relative to baseline
Procedure, shortened: (§5)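 Cells grown in Tryptone Soya Broth at 37°C, 5% CO2 to OD600 0.2, in triplicate cultures per strain, without antibiotic or with telithromycin 0.008 µg/ml (erythromycin 0.25 µg/ml as a further condition). Cultures were then stabilised in RNAProtect Bacteria Reagent and pelleted. Total RNA was extracted and erm(B) mRNA quantified relative to untreated cultures.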

[11] = tested on: Streptococcus pneumoniae; assay: Increase in dimethylation at position A2058 of 23S rRNA of wild type Streptococcus pneumoniae PC13 at 0.25 ug/ml by phosphorimager scanning relative to baseline; procedure, shortened: as §2
[12] = tested on: Streptococcus pneumoniae; assay: Antimicrobial activity against Streptococcus pneumoniae PC13 transformant harboring 136-bp deletion in erm(B) gene by agar dilution method; procedure, shortened: as §1
[13] = tested on: Streptococcus pneumoniae; assay: Increase in erm(B) mRNA expression in wild-type Streptococcus pneumoniae PC13 at 0.008 ug/ml by qRT-PCR relative to baseline; procedure, shortened: as §5
[14] = tested on: Streptococcus pneumoniae; assay: Increase in dimethylation at position A2058 of 23S rRNA of wild type Streptococcus pneumoniae PC13 at 0.008 ug/ml by phosphorimager scanning relative to baseline; procedure, shortened: as §2
[15] = tested on: Streptococcus pneumoniae; assay: Increase in dimethylation at position A2058 of 23S rRNA of Streptococcus pneumoniae PC13 transformant harboring 136-bp deletion in erm(B) gene at 0.008 ug/ml by phosphorimager scanning relative to baseline; procedure, shortened: as §3
[16] = tested on: Streptococcus pneumoniae; assay: Increase in dimethylation at position A2058 of 23S rRNA of Streptococcus pneumoniae isolate P1501016 at 0.008 ug/ml by phosphorimager scanning relative to baseline; procedure, shortened: as §2

## CC[C@H]1OC(=O)[C@H](C)[C@@H](O[C@H]2C[C@@](C)(OC)[C@@H](O)[C@H](C)O2)[C@H](C)[C@@H](O[C@@H]2O[C@H](C)C[C@H](N(C)C)[C@H]2O)[C@](C)(OC)C[C@@H](C)C(=O)[C@H](C)[C@@H](O)[C@]1(C)O [CLARITHROMYCIN]
[1]
  MIC: > 256 µg/mL
[2]
  MIC: > 256 µg/mL

## CCC[C@@H]1C[C@@H](C(=O)N[C@@H]([C@H]2O[C@H](SC)[C@H](O)[C@@H](O)[C@H]2O)[C@H](C)Cl)N(C)C1 [CLINDAMYCIN]
[1]
  MIC: > 256 µg/mL
[2]
  MIC: > 256 µg/mL

## CC[C@H]1OC(=O)[C@H](C)[C@@H](O[C@H]2C[C@@](C)(OC)[C@@H](O)[C@H](C)O2)[C@H](C)[C@@H](O[C@@H]2O[C@H](C)C[C@H](N(C)C)[C@H]2O)[C@](C)(O)C[C@@H](C)C(=O)[C@H](C)[C@@H](O)[C@]1(C)O [ERYTHROMYCIN]
[3]
  Activity: 53 min
[1]
  MIC: > 256 µg/mL
[4]
  Activity: 68%
[5]
  fold change (FC): 2.57
[6]
  fold change (FC): 4.98
[7]
  Activity: 72%
[8]
  Activity: 43.3 min
[2]
  MIC: > 256 µg/mL
[9]
  Activity: 52.5 min

## CC[C@H]1OC(=O)[C@H](C)C(=O)[C@H](C)[C@@H](O[C@@H]2O[C@H](C)C[C@H](N(C)C)[C@H]2O)[C@](C)(OC)C[C@@H](C)C(=O)[C@H](C)[C@H]2N(CCCCn3cnc(-c4cccnc4)c3)C(=O)O[C@]12C [TELITHROMYCIN]
[10]
  fold change (FC): 1.31
[1]
  MIC: 0.06 µg/mL (≈ 0.0739 µM)
[11]
  Activity: 46%
[12]
  MIC: 16 µg/mL (≈ 19.7 µM)
[13]
  fold change (FC): 0.66
[14]
  Activity: 29%
[2]
  MIC: 8 µg/mL (≈ 9.85 µM)
[15]
  Activity: 64%
[16]
  Activity: 66%

## CN(C)[C@@H]1C(O)=C(C(N)=O)C(=O)[C@@]2(O)C(O)=C3C(=O)c4c(O)cccc4[C@@](C)(O)[C@H]3C[C@@H]12 [TETRACYCLINE]
[1]
  MIC: 16 µg/mL (≈ 36 µM)
[12]
  MIC: 16 µg/mL (≈ 36 µM)
[2]
  MIC: 4 µg/mL (≈ 9 µM)
